Data as given in ChEMBL document CHEMBL4014298, “Discovery of a series of 8-(1-phenylpyrrolidin-2-yl)-6-carboxamide-2-morpholino-4H-chromen-4-one as PI3Kβ/δ inhibitors for the treatment of PTEN-deficient tumours” (Bioorg Med Chem Lett, 2017).
Values after ≈ are worked out from the molar mass of the structure shown.

Key:
[1] = target: Choline/ethanolamine kinase (Homo sapiens, UniProt Q9Y259); assay: Inhibition of human CHKbeta (1 to 395 residues) by ADP Glo HTS assay
Summary of the method: (§1)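 Lipid kinase selectivity assessed in a 15-kinase panel (Dundee University lipid kinase panel), IC50 determined.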

Cytochrome P450 3A4 = Cytochrome P450 3A4 (Homo sapiens, UniProt P08684); assay: Inhibition of CYP3A4 (unknown origin); type: ADME
Cytochrome P450 2C19 = Cytochrome P450 2C19 (Homo sapiens, UniProt P33261); assay: Inhibition of CYP2C19 (unknown origin); type: ADME
[2] = Volume of distribution at steady state in dog blood at 4 umol/kg, iv or 10 umol/kg, po; type: ADME, organism-based, Canis lupus familiaris; details: read-out: Vdss
[3] = target: T1, Phosphatidylinositol 4,5-bisphosphate 3-kinase catalytic subunit delta isoform (Homo sapiens, UniProt O00329); assay: Inhibition of PI3Kdelta in human JeKo1 B cells assessed as decrease in AKT phosphorylation at Ser473 measured after 1 hr; type: cell-based
T1 sequence (O00329 whole entry): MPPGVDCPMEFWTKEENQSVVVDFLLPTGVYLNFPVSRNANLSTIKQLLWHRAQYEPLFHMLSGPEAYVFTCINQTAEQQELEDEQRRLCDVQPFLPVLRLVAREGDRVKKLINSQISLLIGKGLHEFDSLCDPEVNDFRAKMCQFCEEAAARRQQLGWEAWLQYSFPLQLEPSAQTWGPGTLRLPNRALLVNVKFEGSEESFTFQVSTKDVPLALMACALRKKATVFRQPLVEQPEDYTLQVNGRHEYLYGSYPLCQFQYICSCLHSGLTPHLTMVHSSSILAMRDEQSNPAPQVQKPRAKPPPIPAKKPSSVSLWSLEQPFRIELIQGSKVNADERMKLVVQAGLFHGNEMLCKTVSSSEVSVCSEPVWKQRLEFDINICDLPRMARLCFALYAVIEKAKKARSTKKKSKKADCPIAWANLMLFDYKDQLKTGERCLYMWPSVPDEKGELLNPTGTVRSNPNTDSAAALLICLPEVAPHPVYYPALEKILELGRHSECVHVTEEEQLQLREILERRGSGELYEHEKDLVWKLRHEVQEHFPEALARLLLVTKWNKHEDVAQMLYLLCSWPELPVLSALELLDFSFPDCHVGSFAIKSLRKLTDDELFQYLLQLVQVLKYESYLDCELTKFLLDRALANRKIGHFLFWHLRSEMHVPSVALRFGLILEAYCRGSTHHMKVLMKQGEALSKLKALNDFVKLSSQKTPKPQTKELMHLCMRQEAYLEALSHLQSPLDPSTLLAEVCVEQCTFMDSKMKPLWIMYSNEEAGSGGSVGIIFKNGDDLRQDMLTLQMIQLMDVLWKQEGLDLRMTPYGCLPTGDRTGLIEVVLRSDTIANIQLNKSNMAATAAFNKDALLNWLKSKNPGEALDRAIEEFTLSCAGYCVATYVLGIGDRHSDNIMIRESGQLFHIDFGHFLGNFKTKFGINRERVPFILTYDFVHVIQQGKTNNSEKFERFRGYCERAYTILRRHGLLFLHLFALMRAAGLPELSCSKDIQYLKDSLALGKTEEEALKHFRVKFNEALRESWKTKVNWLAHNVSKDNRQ

[4] = target: Phosphatidylinositol 5-phosphate 4-kinase type-2 alpha (Homo sapiens, UniProt P48426); assay: Inhibition of human PIP5K2alpha (1 to 406 residues) by ADP Glo HTS assay; summary of the method: as §1
[5] = Volume of distribution at steady state in mouse blood at 5 umol/kg, iv or 30 umol/kg, po; type: ADME, organism-based; details: read-out: Vdss
[6] = target: T2, Phosphatidylinositol 4,5-bisphosphate 3-kinase catalytic subunit gamma isoform (Homo sapiens, UniProt P48736); assay: Inhibition of human PI3Kgamma (2 to 1102 residues) by ADP Glo HTS assay; summary of the method: as §1
Choline kinase alpha = Choline kinase alpha (Homo sapiens, UniProt P35790); assay: Inhibition of human CHKalpha (1 to 457 residues) by ADP Glo HTS assay; summary of the method: as §1
[7] = Apparent permeability across apical to basolateral side in human Caco2 cells; details: Caco-2
[8] = target: Diacylglycerol kinase gamma (Homo sapiens, UniProt P49619); assay: Inhibition of human DGKgamma (1 to 752 residues) by ADP Glo HTS assay; summary of the method: as §1
[9] = Solubility of the compound in aqueous buffer at pH 6.5; type: physicochemical
Summary of the method: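 Solubility from crystalline solid in aqueous buffer, pH 6.5, µg/mL.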

Cytochrome P450 1A2 = Cytochrome P450 1A2 (Homo sapiens, UniProt P05177); assay: Inhibition of CYP1A2 (unknown origin); type: ADME
[10] = target: Phosphatidylinositol 4,5-bisphosphate 3-kinase catalytic subunit beta isoform (Homo sapiens, UniProt P42338); assay: Inhibition of PI3Kbeta in PTEN-deficient human MDA-MB-468 cells assessed as decrease in AKT phosphorylation at Ser473 measured after 2 hrs
[11] = target: Phosphatidylinositol 4,5-bisphosphate 3-kinase catalytic subunit alpha isoform (Homo sapiens, UniProt P42336, E542K); assay: Inhibition of human PI3Kalpha (2 to 1068 residues)/p85 (1 to 724 residues) E542K mutant by ADP Glo HTS assay; summary of the method: as §1
[12] = Inhibition of PI3Kalpha mutant in human BT474 cells assessed as decrease in AKT phosphorylation at Thr308 after 2 hrs; type: cell-based; details: BT-474, 2 h
[13] = target: Phosphatidylinositol 3-kinase regulatory subunit alpha (Homo sapiens, UniProt P27986); assay: Inhibition of human PI3K p85alpha (1 to 724 residues) by ADP Glo HTS assay; summary of the method: as §1
[14] = target: Voltage-gated inwardly rectifying potassium channel KCNH2 (Homo sapiens, UniProt Q12809); assay: Inhibition of human ERG
[15] = target: Phosphatidylinositol 4,5-bisphosphate 3-kinase catalytic subunit alpha isoform (Homo sapiens, UniProt P42336, E545K); assay: Inhibition of human PI3Kalpha (2 to 1068 residues)/p85 (1 to 724 residues) E545K mutant by ADP Glo HTS assay; summary of the method: as §1
[16] = target: Diacylglycerol kinase zeta (Homo sapiens, UniProt Q13574); assay: Inhibition of human DGKzeta (1 to 929 residues) by ADP Glo HTS assay; summary of the method: as §1
Cytochrome P450 2C9 = Cytochrome P450 2C9 (Homo sapiens, UniProt P11712); assay: Inhibition of CYP2C9 (unknown origin); type: ADME
[17] = target: MAP kinase-interacting serine/threonine-protein kinase 1 (Homo sapiens) (UniProt Q9BUB5); assay: Inhibition of human MNK1 (2 to 424 residues) at 1 uM after 5 mins in presence of [33P]ATP by filter binding assay relative to control
[18] = target: T2, Phosphatidylinositol 4,5-bisphosphate 3-kinase catalytic subunit gamma isoform; assay: Inhibition of recombinant human PI3Kgamma using PIP2 as substrate preincubated for 20 mins followed by substrate addition measured after 80 mins in presence of ATP by Kinase Glo luminescence assay
Summary of the method: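 Enzyme IC50 against PI3Kγ, single determination (n=1).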

[19] = Oral bioavailability in dog blood at 10 umol/kg; type: ADME, organism-based, Canis lupus familiaris
[20] = Fraction unbound in human plasma; type: ADME, cell-free
Summary of the method: (§2)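 Plasma protein binding in mouse, dog or human plasma, reported as fraction unbound (%).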

[21] = AUC in mouse at 30 umol/kg, po; type: ADME; details: in vivo
[22] = Fraction unbound in dog plasma; type: ADME, cell-free, Canis lupus familiaris; summary of the method: as §2

T2 sequence (P48736 whole entry, the tested form may be a part, canonical isoform): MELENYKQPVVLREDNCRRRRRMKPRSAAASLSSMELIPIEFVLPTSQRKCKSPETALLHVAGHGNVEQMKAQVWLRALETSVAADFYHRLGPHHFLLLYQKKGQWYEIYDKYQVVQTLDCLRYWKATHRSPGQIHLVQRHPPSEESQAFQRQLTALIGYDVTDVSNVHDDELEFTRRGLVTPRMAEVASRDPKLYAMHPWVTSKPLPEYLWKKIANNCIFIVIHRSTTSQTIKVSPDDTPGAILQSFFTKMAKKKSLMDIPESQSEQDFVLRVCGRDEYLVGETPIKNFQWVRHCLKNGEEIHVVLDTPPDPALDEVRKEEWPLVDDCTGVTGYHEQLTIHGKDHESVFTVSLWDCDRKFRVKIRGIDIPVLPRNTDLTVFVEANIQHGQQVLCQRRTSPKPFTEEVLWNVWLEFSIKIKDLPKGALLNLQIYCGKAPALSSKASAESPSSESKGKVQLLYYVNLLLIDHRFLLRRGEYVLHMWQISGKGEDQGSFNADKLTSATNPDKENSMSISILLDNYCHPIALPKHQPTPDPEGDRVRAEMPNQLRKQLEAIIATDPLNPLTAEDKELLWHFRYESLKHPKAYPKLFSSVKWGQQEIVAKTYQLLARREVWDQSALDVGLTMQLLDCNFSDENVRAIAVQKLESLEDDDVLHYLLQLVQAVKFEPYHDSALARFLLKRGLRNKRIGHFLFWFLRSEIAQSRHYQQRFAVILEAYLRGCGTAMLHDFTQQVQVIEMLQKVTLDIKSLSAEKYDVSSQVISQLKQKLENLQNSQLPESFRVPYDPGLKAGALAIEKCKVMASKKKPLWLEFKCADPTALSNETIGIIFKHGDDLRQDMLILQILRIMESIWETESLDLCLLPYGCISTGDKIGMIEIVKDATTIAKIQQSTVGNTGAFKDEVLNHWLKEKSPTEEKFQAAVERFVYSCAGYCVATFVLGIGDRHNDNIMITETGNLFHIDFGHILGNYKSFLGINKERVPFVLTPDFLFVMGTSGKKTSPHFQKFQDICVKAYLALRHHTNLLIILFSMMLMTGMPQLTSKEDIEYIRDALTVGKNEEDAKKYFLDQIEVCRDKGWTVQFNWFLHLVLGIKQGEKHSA
Chain of Cytochrome P450 2C9 (P11712 whole entry, the tested form may be a part): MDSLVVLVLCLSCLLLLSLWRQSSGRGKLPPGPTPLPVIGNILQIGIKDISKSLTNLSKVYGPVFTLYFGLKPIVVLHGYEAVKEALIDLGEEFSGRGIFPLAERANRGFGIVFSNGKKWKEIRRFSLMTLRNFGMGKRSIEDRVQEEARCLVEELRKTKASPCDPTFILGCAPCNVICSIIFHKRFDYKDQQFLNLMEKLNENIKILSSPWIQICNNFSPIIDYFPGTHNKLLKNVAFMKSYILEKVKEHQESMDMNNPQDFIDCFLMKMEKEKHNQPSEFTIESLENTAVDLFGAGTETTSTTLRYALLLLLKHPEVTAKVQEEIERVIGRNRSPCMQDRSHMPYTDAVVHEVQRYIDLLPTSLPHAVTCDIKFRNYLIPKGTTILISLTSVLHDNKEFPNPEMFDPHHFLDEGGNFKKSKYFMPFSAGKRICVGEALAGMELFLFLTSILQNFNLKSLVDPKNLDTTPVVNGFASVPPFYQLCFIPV
Chain of Cytochrome P450 2C19 (P33261 whole entry): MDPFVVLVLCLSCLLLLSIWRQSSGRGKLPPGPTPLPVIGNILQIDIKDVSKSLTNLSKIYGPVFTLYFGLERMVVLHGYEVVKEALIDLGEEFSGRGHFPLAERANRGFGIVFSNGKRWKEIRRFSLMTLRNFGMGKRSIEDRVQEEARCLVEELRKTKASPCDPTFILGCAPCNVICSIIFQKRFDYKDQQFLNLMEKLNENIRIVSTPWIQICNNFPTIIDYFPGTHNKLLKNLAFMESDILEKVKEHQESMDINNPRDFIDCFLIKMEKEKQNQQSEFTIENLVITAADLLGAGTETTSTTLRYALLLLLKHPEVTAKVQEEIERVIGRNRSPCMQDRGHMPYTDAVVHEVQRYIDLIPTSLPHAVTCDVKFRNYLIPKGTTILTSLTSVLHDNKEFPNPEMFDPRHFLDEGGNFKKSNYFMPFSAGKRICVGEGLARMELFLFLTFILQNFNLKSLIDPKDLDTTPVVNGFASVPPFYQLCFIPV
Chain of Phosphatidylinositol 4,5-bisphosphate 3-kinase catalytic subunit alpha isoform (Homo sapiens, UniProt P42336, E545K) (P42336 whole entry E545K, the tested form may be a part, canonical isoform): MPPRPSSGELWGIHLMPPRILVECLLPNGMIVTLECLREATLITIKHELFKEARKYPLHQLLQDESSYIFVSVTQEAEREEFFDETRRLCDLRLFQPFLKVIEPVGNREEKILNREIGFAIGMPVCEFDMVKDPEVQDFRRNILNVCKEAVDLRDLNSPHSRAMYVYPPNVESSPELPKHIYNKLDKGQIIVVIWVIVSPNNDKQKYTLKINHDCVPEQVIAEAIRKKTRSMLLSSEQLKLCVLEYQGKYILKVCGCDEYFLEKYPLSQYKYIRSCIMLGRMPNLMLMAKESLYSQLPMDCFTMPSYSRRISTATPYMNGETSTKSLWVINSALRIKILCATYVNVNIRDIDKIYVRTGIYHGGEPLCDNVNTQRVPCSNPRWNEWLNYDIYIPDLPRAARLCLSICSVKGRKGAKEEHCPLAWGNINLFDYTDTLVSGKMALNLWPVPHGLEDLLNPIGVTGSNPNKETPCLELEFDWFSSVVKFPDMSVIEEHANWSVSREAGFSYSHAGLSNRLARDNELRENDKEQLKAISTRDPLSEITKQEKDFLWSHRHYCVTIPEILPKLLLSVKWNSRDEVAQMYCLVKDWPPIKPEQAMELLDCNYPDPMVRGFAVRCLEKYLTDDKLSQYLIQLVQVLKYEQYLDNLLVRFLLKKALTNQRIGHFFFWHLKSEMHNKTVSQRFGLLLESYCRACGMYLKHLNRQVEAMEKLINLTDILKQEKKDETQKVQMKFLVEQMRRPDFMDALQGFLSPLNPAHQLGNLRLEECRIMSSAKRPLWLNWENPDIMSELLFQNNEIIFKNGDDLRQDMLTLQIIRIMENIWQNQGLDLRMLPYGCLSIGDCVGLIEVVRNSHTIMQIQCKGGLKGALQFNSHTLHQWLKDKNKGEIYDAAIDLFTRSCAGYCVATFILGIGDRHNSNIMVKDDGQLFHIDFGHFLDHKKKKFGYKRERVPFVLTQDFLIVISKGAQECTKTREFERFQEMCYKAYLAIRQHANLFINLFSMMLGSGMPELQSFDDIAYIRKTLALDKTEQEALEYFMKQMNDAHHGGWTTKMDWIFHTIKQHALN
Chain of Diacylglycerol kinase gamma (P49619 whole entry, the tested form may be a part): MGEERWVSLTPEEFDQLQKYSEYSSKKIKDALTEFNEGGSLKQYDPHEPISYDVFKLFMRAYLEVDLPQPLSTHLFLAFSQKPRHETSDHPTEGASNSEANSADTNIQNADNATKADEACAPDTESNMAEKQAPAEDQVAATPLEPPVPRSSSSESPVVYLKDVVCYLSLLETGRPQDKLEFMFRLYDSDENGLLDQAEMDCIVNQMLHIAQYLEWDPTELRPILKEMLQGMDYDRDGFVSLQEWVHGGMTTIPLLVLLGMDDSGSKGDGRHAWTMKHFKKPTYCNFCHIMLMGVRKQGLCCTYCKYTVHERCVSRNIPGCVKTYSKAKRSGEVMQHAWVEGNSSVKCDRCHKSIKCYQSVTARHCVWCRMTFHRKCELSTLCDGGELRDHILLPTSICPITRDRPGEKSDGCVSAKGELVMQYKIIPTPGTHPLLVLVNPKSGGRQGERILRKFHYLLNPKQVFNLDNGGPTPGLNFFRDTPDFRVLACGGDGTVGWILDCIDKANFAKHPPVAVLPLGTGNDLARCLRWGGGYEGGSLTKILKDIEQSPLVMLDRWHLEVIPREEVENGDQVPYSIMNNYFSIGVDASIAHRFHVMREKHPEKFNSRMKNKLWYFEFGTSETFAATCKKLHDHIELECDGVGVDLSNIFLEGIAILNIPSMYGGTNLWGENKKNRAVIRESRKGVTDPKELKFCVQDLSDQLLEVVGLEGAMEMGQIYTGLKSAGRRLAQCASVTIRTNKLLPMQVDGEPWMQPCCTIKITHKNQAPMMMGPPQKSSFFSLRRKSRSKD
Chain of Diacylglycerol kinase zeta (Q13574 whole entry, the tested form may be a part): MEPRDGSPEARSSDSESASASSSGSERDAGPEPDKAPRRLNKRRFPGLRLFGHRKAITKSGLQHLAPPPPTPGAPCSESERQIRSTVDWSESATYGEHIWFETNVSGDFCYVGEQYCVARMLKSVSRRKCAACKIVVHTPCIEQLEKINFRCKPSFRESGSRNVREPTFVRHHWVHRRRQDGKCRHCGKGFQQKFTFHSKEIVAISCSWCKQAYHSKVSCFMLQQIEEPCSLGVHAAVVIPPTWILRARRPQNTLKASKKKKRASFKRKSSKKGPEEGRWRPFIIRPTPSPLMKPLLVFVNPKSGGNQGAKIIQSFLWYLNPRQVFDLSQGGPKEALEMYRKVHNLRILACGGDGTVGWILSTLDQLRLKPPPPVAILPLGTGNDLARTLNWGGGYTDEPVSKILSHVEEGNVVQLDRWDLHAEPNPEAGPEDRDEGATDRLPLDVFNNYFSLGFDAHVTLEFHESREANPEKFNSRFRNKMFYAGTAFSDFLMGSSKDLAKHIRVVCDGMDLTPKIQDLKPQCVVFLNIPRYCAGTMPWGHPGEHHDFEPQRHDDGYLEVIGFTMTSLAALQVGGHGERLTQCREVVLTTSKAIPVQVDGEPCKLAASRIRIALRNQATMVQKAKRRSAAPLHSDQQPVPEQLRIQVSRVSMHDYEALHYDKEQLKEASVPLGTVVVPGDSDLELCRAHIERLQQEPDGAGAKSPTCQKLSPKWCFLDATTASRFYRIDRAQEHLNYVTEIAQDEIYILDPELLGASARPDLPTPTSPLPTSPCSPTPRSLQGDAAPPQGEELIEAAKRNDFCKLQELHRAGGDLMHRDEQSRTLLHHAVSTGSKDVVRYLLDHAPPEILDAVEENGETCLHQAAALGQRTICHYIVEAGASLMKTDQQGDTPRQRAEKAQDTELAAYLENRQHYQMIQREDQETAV
Chain of Phosphatidylinositol 4,5-bisphosphate 3-kinase catalytic subunit alpha isoform (Homo sapiens, UniProt P42336, E542K) (P42336 whole entry E542K, the tested form may be a part, canonical isoform): as the sequence (P42336 whole entry E545K, the tested form may be a part, canonical isoform) above, with E542K, K545E counted along it

O=C(c1cc([C@H]2CCCN2c2cc(F)cc(F)c2)c2oc(N3CCOCC3)cc(=O)c2c1)N1CCOCC1
IC50 [1]: > 50 µM
IC50 (Cytochrome P450 3A4): > 30 µM
IC50 (Cytochrome P450 2C19): > 30 µM
Vd [2]: 1.2 L/kg
IC50 [3]: 14 nM
IC50 [4]: > 50 µM
Vd [5]: 1 L/kg
IC50 [6]: > 50 µM
IC50 (Choline kinase alpha): > 50 µM
Papp A→B [7]: 18 ×10⁻⁶ cm/s
IC50 [8]: > 50 µM
solubility [9]: 230 µg/mL (≈ 438 µM)
IC50 (Cytochrome P450 1A2): > 30 µM
IC50 [10]: 1.1 nM
IC50 [11]: > 50 µM
IC50 [12]: 140 nM
IC50 [13]: > 50 µM
IC50 [14]: 45 µM
IC50 [15]: > 50 µM
IC50 [16]: > 50 µM
IC50 (Cytochrome P450 2C9): > 30 µM
inhibition [17]: 36%
IC50 [18]: 190 nM
bioavailability [19]: 29%
fraction unbound [20]: 0.17
AUC [21]: 2.8 µM·h
fraction unbound [22]: 0.28
